For data set [1], the system named is Monocyte. The data set can be described thus: Inhibition of TNFalpha expression in LPS-stimulated human monocytes treated 30 mins before LPS challenge measured after 14 hrs by ELISA. In kind it is functional, cell-based. In a few lines:
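Human PBMC at 4 × 10^6/mL in DMEM with 30% FCS, glutamine and pen/strep were allowed to adhere for 2 h at 37 °C and 5% CO2. Nonadherent lymphocytes were washed off. Adherent monocytes were preincubated 30 min with graded compound concentrations, then stimulated with LPS. After 14 h, supernatants were assayed by ELISA. Values are percent of compound-free cultures, as means ± SE from three donors.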

Data set [2] in a line: Cytotoxicity against human monocytes assessed as depletion of cellular LDH activity. Type of data set: cell-based. The arrangement: concentration or dose not given beside the values. Conditions: monocyte. Summed up: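 Viability was taken from the LPS-stimulated adherent monocyte cultures after 14 h, lysed in 1% NP40 in PBS. LDH in the lysate was measured in 50 mM sodium pyrophosphate pH 8.9 with 50 mM lactic acid and 4 mg/mL NAD. The rate of NADH formation was read at 340 nm at room temperature. More than 20% depletion was counted as cytotoxic.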

Data set [3] has as its target T1, Phosphodiesterase 4 (Homo sapiens) (UniProt P27815+Q08499+Q07343+Q08493). The data set can be described thus: Inhibition of PDE4 in human monocytes assessed as elevation of cytosolic cAMP level at 100 uM treated for 30 mins assessed per 10^7 cells by EIA. In kind it is cell-based. Summed up: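 Elutriated human monocytes at 5 × 10^6/mL in complete medium (30% FCS) were precultured 2 h at 37 °C and 5% CO2. They were then exposed for 30 min to 100 µM flavone or 200 µM IBMX. Cells were lysed in cold 10 mM HEPES pH 7.6 with 1% NP40. cAMP was isolated on SAX columns, eluted with methanol/0.01 M HCl, dried, and quantified by EIA as pmol/10^7 cells.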
(In general: cAMP levels reflect the balance of adenylyl cyclase and phosphodiesterase activity.)

The target of data set [4] is T1, Phosphodiesterase 4 (Homo sapiens). The data set is described as follows: Inhibition of PDE4 in human U937 cells assessed as inhibition of cAMP hydrolysis at 11 uM by SPA. Conditions: U-937. In kind it is cell-based. In a few lines: (§1)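 PDE, mostly type IV by isoform-inhibitor sensitivity, was semipurified from U937 cells. cAMP hydrolysis was measured by scintillation proximity assay across graded compound concentrations. Rates were expressed as percent of flavonoid-free control, and the concentration giving 50% inhibition was reported.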

In data set [5] the test system is Monocyte. The data set is described as follows: Inhibition of TNFalpha expression in LPS-stimulated human monocytes at 100 uM treated 30 mins before LPS challenge measured after 14 hrs by ELISA. Type of data set: functional. Summed up: (§2)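 Monocyte cultures were held 14 h in medium alone, with 20 ng/mL LPS alone, or with LPS plus 100 µM compound. IBMX served as reference. TNFα, IL-6, IL-8, IL-10 and MIP-1α were measured in supernatants by ELISA, and IL-1β in cell lysates made with 1% NP40 in PBS. Significance versus LPS alone was set at p < 0.05.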
A general note: ELISA stands for enzyme-linked immunosorbent assay.

Data set [6] relates to Monocyte. The data set is described as follows: Inhibition of IL1-beta expression in LPS-stimulated human monocytes at 100 uM treated 30 mins before LPS challenge measured after 14 hrs by ELISA. Type of data set: functional. In a few lines:
as §2

For data set [7], the system named is Monocyte. The data set can be described thus: Inhibition of IL8 expression in LPS-stimulated human monocytes at 100 uM treated 30 mins before LPS challenge measured after 14 hrs by ELISA. Type of data set: functional. In a few lines: as §2
Data set [8] concerns Monocyte. The data set is described as follows: Inhibition of MIP1alpha expression in LPS-stimulated human monocytes at 100 uM treated 30 mins before LPS challenge measured after 14 hrs by ELISA. In kind it is functional. In a few lines: as §2
Data set [9] deals with Monocyte. The data set is described as follows: Inhibition of IL10 expression in LPS-stimulated human monocytes at 100 uM treated 30 mins before LPS challenge measured after 14 hrs by ELISA. In kind it is functional. In a few lines:
as §2

The test system of data set [10] is Monocyte. The data set can be described thus: Inhibition of IL6 expression in LPS-stimulated human monocytes at 100 uM treated 30 mins before LPS challenge measured after 14 hrs by ELISA. Type of data set: functional. In a few lines:
as §2

For data set [11], the target named is T1, Phosphodiesterase 4 (Homo sapiens). The data set is described as follows: Inhibition of PDE4 in human U937 cells assessed as inhibition of cAMP hydrolysis at 16 uM by SPA. In kind it is cell-based. Conditions: U-937. In a few lines: as §1

The values that follow come from ChEMBL document CHEMBL1141808, “Polymethoxylated flavones derived from citrus suppress tumor necrosis factor-alpha expression by human monocytes” (J Nat Prod, 1999).

The structures appear in SMILES notation. The source made the active and inactive calls. The calls are words filed in the database; no cut-off is given here. A value given as a limit tells only on which side of the number the result lay.

A word on the IC50: it is the midpoint of a concentration-inhibition curve. In the case of `COc1ccc(-c2cc(=O)c3c(OC)c(OC)ccc3o2)cc1OC`, the IC50 in data set [1] was determined as 25 µM. Turning to `C[C@@H]1O[C@@H](OC[C@H]2O[C@@H](Oc3c(-c4ccc(O)cc4)oc4cc(O[C@@H]5O[C@@H](C)[C@H](O)[C@@H](O)[C@H]5O)cc(O)c4c3=O)[C@H](O)[C@@H](O)[C@@H]2O)[C@H](O)[C@H](O)[C@H]1O`, the Activity result in data set [2] is reported as “Non-toxic”. The result in data set [1] was inactive. `COc1cc(-c2cc(=O)c3c(OC)c(OC)c(OC)cc3o2)cc(OC)c1OC` yielded an IC50 in [1] of 20 µM. In turn, `COc1ccc(-c2oc3c(OC)c(OC)c(OC)c(O)c3c(=O)c2OC)cc1OC` had an IC50 in data set [1] of 10 µM. In turn, `COc1ccc(-c2cc(=O)c3c(OC)cc(OC)c(OC)c3o2)cc1OC` yielded an IC50 in data set [1] of 16 µM. In data set [1], `COc1ccc(-c2cc(=O)c3c(OC)c(OC)c(OC)cc3o2)cc1` yielded an IC50 of 22 µM. Consider `COc1ccc([C@@H]2CC(=O)c3c(O)cc(O)cc3O2)cc1O`, for which the result in data set [1] was inactive.

With `Oc1cc(O)c2c(c1)OC(c1ccc(O)c(O)c1)C(O)C2` (centres undefined), the result in data set [1] was inactive. The compound `COc1c(-c2ccc(O)c(O)c2)oc2cc(O)cc(O)c2c1=O` [3-O-METHYLQUERCETIN] had an IC50 in [1] of 47 µM.

On to `COc1ccc(-c2cc(=O)c3c(O)c(OC)c(OC)c(OC)c3o2)cc1OC` [5-DEMETHYLNOBILETIN], for which the IC50 in data set [1] came out at 5 µM.

As for `O=c1cc(-c2ccccc2)oc2cc(O)ccc12` [7-HYDROXYFLAVONE], in data set [2], the Activity entry is recorded as “Non-toxic”. Moreover, the result in data set [1] was inactive. Taken in the same sequence, the figures for `Oc1cc(O)c2c(c1)O[C@H](c1ccc(O)c(O)c1)[C@H](O)C2` [(-)-EPICATECHIN] were “Non-toxic” and “inactive”. Turning to `COc1ccc(-c2cc(=O)c3c(O)cc(O)cc3o2)cc1` [ACACETIN], the Activity in data set [2] is more than 20%. This compound also yielded an IC50 in data set [1] of 22 µM.

Regarding `O=c1cc(-c2ccc(O)cc2)oc2cc(O)cc(O)c12` [APIGENIN], the Activity in data set [2] is on record as more than 20%. This compound also showed an IC50 in data set [1] of 20 µM. `O=c1cc(-c2ccccc2)oc2cc(O)c(O)c(O)c12` [BAICALEIN]: the Activity result in data set [2] is “Non-toxic”. In data set [1], the outcome was inactive.

Take `Oc1cc(O)c2c(c1)O[C@H](c1ccc(O)c(O)c1)[C@@H](O)C2` [CATECHIN]: the Activity entry in [2] is on record as “Non-toxic”. For `O=c1cc(-c2ccccc2)oc2cc(O)cc(O)c12` [CHRYSIN], in data set [2], the Activity result is given as “Non-toxic”. Further, the result in data set [1] was inactive. Consider `COc1cc(-c2cc(=O)c3c(O)cc(O)cc3o2)ccc1O` [CHRYSOERIOL], for which the IC50 in [1] was 22 µM. Turning to `COc1ccc(-c2cc(=O)c3c(O)cc(O[C@@H]4O[C@H](CO[C@@H]5O[C@@H](C)[C@H](O)[C@@H](O)[C@H]5O)[C@@H](O)[C@H](O)[C@H]4O)cc3o2)cc1O` [DIOSMIN], the Activity entry in data set [2] is given as “Non-toxic”. The IC50 in [1] is more than 200 µM. Turning to `O=C1C[C@@H](c2ccc(O)c(O)c2)Oc2cc(O)cc(O)c21` [ERIODICTYOL], in [2], the Activity result was “Non-toxic”. In addition, the outcome in [1] was inactive.

With `O=c1c(O)c(-c2ccc(O)c(O)c2)oc2cc(O)ccc12` [FISETIN], in data set [2], the Activity entry is “Non-toxic”. Further, in [1], the result was inactive. For the compound `O=C1CC(c2ccccc2)Oc2ccccc21` (centres undefined) [FLAVANONE], the Activity result in data set [2] is recorded as “Non-toxic”. Also, the result in data set [1] was inactive.

The inhibition is the change of the read-out against control, counted positive when it falls. `O=c1cc(-c2ccccc2)oc2ccccc12` [FLAVONE]: in [3], the Activity worked out at 3.6 pmol. This compound had an IC50 in data set [1] of 166 µM. Besides, the inhibition in data set [4] worked out at 50%. For `O=c1c(O)c(-c2ccccc2)oc2ccccc12` [FLAVONOL], the Activity result in data set [2] is “Non-toxic”. Besides, in data set [1], the result was inactive.

As to `O=c1c(O)c(-c2ccccc2)oc2cc(O)cc(O)c12` [GALANGIN], the Activity entry in data set [2] was “Non-toxic”. Moreover, the result in data set [1] was inactive. `O=c1c(O)c(-c2ccc(O)c(O)c2)oc2c(O)c(O)cc(O)c12` [GOSSYPETIN]: in data set [2], the Activity entry is given as “Non-toxic”. Moreover, in data set [1], the outcome was inactive. In the case of `COc1ccc([C@@H]2CC(=O)c3c(O)cc(O[C@@H]4O[C@H](CO[C@@H]5O[C@@H](C)[C@H](O)[C@@H](O)[C@H]5O)[C@@H](O)[C@H](O)[C@H]4O)cc3O2)cc1O` [HESPERIDIN], the Activity result in [2] is listed as “Non-toxic”. Moreover, the IC50 in data set [1] is more than 200 µM. Consider `CC(C)Cn1c(=O)n(C)c(=O)c2nc[nH]c21` [ISOBUTYLMETHYLXANTHINE], for which the Activity worked out at 10.9 ng/mL in [5]; 99.1 ng/mL in data set [6]; 335 ng/mL in [7]; 33.2 ng/mL in data set [8]; 0.651 ng/mL in data set [9]; 79.7 ng/mL in data set [10]. Consider `O=c1c(O)c(-c2ccc(O)cc2)oc2cc(O)cc(O)c12` [KAEMPFEROL], for which the Activity in data set [2] is reported as more than 20%. Further, the IC50 in data set [1] stood at 20 µM.

Take `COc1cc(-c2oc3c(OC)c(O)cc(O)c3c(=O)c2O)ccc1O` [LIMOCITRIN]: the Activity in data set [2] was more than 20%. The IC50 in data set [1] was found to be 67 µM. Turning to `O=c1c(O)c(-c2cc(O)c(O)c(O)c2)oc2cc(O)cc(O)c12` [MYRICETIN], the Activity entry is “Non-toxic” in data set [2] and 3.7 pmol in data set [3]. Besides, in data set [11], the inhibition was 50%. Moreover, the result in [1] was inactive. As to `C[C@@H]1O[C@@H](O[C@H]2[C@H](Oc3cc(O)c4c(c3)O[C@H](c3ccc(O)cc3)CC4=O)O[C@H](CO)[C@@H](O)[C@@H]2O)[C@H](O)[C@H](O)[C@H]1O` [NARINGIN], the Activity entry in data set [2] is “Non-toxic”. In [1], this compound registered an IC50 of more than 200 µM. `C[C@@H]1O[C@@H](OC[C@H]2O[C@@H](Oc3cc(O)c4c(c3)O[C@H](c3ccc(O)cc3)CC4=O)[C@H](O)[C@@H](O)[C@@H]2O)[C@H](O)[C@H](O)[C@H]1O` [NARIRUTIN]: the Activity result in data set [2] is reported as “Non-toxic”. The IC50 in data set [1] is more than 200 µM. With `COc1ccc(-c2cc(=O)c3c(OC)c(OC)c(OC)c(OC)c3o2)cc1OC` [NOBILETIN], the IC50 in [1] came out at 10 µM.

On to `O=c1c(O)c(-c2ccc(O)c(O)c2)oc2cc(O)cc(O)c12` [QUERCETIN], for which the Activity in [2] is reported as more than 20%. This compound also returned an IC50 in data set [1] of 120 µM.

On to `COc1cc(O)c2c(=O)c(O)c(-c3ccc(O)c(O)c3)oc2c1` [RHAMNETIN], for which the Activity in data set [2] is given as more than 20%. The compound further returned an IC50 in data set [1] of 22 µM. `COc1ccc(-c2cc(=O)c3c(OC)c(OC)c(OC)cc3o2)cc1OC` [SINENSETIN]: inhibition in data set [1] was half-maximal at 8 µM (IC50). On the same count and under the same terms, as for `COc1ccc(-c2cc(=O)c3c(OC)c(OC)c(OC)c(OC)c3o2)cc1` [TANGERETIN], the figure is 30 µM.
